From ChEMBL document CHEMBL2157910, “Structure-activity relationship studies of 4-benzyl-1H-pyrazol-3-yl β-d-glucopyranoside derivatives as potent and selective sodium glucose co-transporter 1 (SGLT1) inhibitors with therapeutic activity on postprandial hyperglycemia” (Bioorg Med Chem, 2012)
pIC50: −log10 of the molar value. Values after ≈ are worked out from the molar mass of the structure shown. Active and inactive are the calls of the source. No cut-off for these calls is given here.

Legend:
[1] = molecular target: T1, Sodium/glucose cotransporter 2 (Homo sapiens, UniProt P31639); experiment: Inhibition of human SGLT2 expressed in COS7 cells assessed as reduction of [14C]-AMG uptake; format: cell-based, COS-7
T1 sequence (P31639 whole entry): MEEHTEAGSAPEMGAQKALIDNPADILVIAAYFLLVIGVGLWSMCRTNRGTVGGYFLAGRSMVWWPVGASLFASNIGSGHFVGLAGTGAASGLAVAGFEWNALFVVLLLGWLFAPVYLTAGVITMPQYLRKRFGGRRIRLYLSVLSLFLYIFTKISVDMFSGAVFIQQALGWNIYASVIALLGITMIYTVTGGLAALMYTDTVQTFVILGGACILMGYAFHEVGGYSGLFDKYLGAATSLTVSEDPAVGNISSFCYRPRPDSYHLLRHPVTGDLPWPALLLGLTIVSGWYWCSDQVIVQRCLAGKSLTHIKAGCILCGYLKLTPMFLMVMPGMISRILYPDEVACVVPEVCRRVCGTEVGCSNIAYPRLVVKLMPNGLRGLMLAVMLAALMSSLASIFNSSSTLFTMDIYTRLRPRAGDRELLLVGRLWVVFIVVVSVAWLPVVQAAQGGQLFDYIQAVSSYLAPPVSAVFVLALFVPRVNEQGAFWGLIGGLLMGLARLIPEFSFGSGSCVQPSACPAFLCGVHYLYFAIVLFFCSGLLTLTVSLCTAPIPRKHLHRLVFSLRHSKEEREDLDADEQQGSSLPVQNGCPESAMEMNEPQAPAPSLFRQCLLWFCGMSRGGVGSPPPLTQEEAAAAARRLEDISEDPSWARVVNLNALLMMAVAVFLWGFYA

[2] = molecular target: T2, Sodium/glucose cotransporter 1 (Rattus norvegicus, UniProt P53790); experiment: Inhibition of rat SGLT1 expressed in COS7 cells assessed as reduction of [14C]-AMG uptake; format: cell-based, COS-7
T2 sequence (P53790 whole entry): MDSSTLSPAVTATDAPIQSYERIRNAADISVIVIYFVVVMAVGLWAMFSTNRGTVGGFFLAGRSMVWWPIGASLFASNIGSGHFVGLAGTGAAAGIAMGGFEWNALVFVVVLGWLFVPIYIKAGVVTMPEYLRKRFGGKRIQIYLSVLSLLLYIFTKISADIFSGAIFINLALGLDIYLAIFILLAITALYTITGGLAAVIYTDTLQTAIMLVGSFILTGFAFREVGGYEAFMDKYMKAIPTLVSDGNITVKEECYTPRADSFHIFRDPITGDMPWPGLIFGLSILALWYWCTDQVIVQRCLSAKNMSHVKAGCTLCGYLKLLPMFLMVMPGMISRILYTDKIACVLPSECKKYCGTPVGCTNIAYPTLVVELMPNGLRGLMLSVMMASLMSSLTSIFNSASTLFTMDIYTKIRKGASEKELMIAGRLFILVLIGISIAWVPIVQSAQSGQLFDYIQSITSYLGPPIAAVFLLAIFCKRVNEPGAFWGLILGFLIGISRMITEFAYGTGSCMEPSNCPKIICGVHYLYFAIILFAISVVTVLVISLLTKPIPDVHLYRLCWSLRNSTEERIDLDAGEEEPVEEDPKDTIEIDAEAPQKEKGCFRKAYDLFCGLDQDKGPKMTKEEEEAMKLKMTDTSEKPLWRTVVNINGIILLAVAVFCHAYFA

[3] = molecular target: T3, Sodium/glucose cotransporter 2 (Rattus norvegicus, UniProt P53792); experiment: Inhibition of rat SGLT2 expressed in COS7 cells assessed as reduction of [14C]-AMG uptake; format: cell-based, COS-7
T3 sequence (P53792 whole entry): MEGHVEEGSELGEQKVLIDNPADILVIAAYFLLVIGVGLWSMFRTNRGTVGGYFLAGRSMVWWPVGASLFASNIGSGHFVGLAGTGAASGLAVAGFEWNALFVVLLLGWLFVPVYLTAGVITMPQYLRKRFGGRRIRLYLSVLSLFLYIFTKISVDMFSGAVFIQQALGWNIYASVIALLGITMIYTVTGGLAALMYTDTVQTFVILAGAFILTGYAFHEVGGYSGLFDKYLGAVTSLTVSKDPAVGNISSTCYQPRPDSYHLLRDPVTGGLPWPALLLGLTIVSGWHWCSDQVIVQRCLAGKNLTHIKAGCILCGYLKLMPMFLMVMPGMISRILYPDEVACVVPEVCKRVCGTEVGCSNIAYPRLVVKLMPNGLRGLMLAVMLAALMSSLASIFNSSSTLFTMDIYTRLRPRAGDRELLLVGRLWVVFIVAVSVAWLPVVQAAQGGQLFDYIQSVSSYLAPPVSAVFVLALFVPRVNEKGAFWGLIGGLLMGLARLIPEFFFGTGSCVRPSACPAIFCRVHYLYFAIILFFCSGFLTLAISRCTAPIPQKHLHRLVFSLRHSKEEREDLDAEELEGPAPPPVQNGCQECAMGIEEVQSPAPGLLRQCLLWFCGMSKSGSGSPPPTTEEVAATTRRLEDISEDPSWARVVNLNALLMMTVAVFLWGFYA

[4] = Metabolic stability of the compound in rat intestinal microsomes assessed as compound remaining at 50 uM after 30 mins; format: ADME, Intestine; conditions: for Stability: microsomes, 0.5 h, 50 µM; for remaining at 0.5 h, 50 µM: intestinal microsomes, read-out: Stability
In short: (§1)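 50 µM final compound incubated at 37 °C with 0.8 mg/mL rat intestinal microsomes, 1 mg/mL NADPH, 50 mM ammonium acetate (pH 5.0) and 10 mM MgCl2. Levels measured by LC–MS at 0, 30 and 60 min; reported as % remaining relative to 0 min.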

[5] = Metabolic stability of the compound in rat intestinal microsomes assessed as compound remaining at 50 uM after 60 mins; format: ADME, Intestine; conditions: for Stability: microsomes, 1 h, 50 µM; for remaining at 1 h, 50 µM: intestinal microsomes, read-out: Stability; in short: as §1
[6] = Solubility of the compound in distilled water; format: physicochemical
In short: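 Solubility measured in distilled water, with filtrate concentration quantified by HPLC.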

Rattus norvegicus [7] = experiment: Toxicity in Wistar rat assessed as overnight urinary glucose excretion at 10 mg/kg, po; format: organism-based, Urine; design: dose 10 mg/kg, route oral; conditions: in vivo
In short: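 Male Wistar rats (8 weeks) in metabolic cages, fasted 08:00 to next morning. At 16:00 they received 10 mg/kg orally in 0.5% CMC or vehicle, and urine was collected until 08:00. Urine glucose by glucose oxidase; n = 5; F-test then Student's t or Welch's test versus vehicle.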

Rattus norvegicus [8] = experiment: Antihyperglycemic activity in Wistar rat streptozotocin-nicotinamide-induced diabetic model assessed as reduction of plasma glucose level at 1 mg/kg, po after 1 hr by oral mixed carbohydrate tolerance test; format: functional, organism-based; design: dose 1 mg/kg
In short: (§2)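 Male Wistar rats (8 weeks) given nicotinamide 230 mg/kg i.p., then streptozotocin 85 mg/kg i.v. 15 min later; after 1 week, rats above 250 mg/dL plasma glucose at 1 h in a 2 g/kg glucose tolerance test were used. Overnight-fasted rats were dosed orally in 0.5% CMC, then immediately loaded with 2 g/kg starch/sucrose/lactose (6:3:1). Plasma glucose by glucose oxidase; n = 7; Dunnett's test versus vehicle.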

Rattus norvegicus [9] = experiment: Antihyperglycemic activity in po dosed Wistar rat streptozotocin-nicotinamide-induced diabetic model assessed as reduction of plasma glucose level after 1 hr by oral mixed carbohydrate tolerance test; format: functional, organism-based; in short: as §2
Rattus norvegicus [10] = experiment: Toxicity in Wistar rat streptozotocin-nicotinamide-induced diabetic model assessed as soft feces at 1 to 10 mg/kg, po; format: organism-based; design: dose 1-10 mg/kg, route oral; conditions: in vivo
Rattus norvegicus [11] = experiment: Toxicity in Wistar rat streptozotocin-nicotinamide-induced diabetic model assessed as diarrhea at 1 to 10 mg/kg, po; format: organism-based; design: dose 1-10 mg/kg, route oral; conditions: in vivo

| Structure (SMILES) | pIC50 [1] | other results |
| --- | --- | --- |
| OC[C@H]1O[C@@H](Oc2[nH]nc(C(F)(F)F)c2Cc2cccc(O)c2)[C@H](O)[C@@H](O)[C@@H]1O | 5.55 |  |
| CCc1[nH]nc(O[C@@H]2O[C@H](CO)[C@@H](O)[C@H](O)[C@H]2O)c1Cc1ccccc1OCc1ccccc1 | 4.86 |  |
| OC[C@H]1O[C@@H](Oc2[nH]nc(C(F)(F)F)c2Cc2cccc(OCc3ccccc3)c2)[C@H](O)[C@@H](O)[C@@H]1O | 5.25 |  |
| CC(C)c1n[nH]c(O[C@@H]2O[C@H](CO)[C@@H](O)[C@H](O)[C@H]2O)c1Cc1ccccc1C(F)(F)F | 4.22 |  |
| OC[C@H]1O[C@@H](Oc2n[nH]c(C(F)(F)F)c2Cc2ccccc2O)[C@H](O)[C@@H](O)[C@@H]1O | 4.83 |  |
| OC[C@H]1O[C@@H](Oc2n[nH]c(C(F)(F)F)c2Cc2ccccc2OCc2ccccc2)[C@H](O)[C@@H](O)[C@@H]1O | 4.85 | pIC50 [2]: 6.64; pIC50 [3]: 4.39; Stability [4]: Unstable; Stability [5]: Unstable |
| OC[C@H]1O[C@@H](Oc2n[nH]c(C(F)(F)F)c2Cc2ccccc2)[C@H](O)[C@@H](O)[C@@H]1O | 6.47 |  |
| CC(C)c1[nH]nc(O[C@@H]2O[C@H](CO)[C@@H](O)[C@H](O)[C@H]2O)c1Cc1ccccc1 | 5.69 | solubility [6]: 19000 µg/mL (≈ 50.2 mM) |
| CC(C)c1[nH]nc(O[C@@H]2O[C@H](CO)[C@@H](O)[C@H](O)[C@H]2O)c1Cc1ccccc1C#N | 4.18 |  |
| CC(C)c1[nH]nc(O[C@@H]2O[C@H](CO)[C@@H](O)[C@H](O)[C@H]2O)c1Cc1ccc(C#N)cc1 | 5.45 |  |
| COc1ccc(Cc2c(O[C@@H]3O[C@H](CO)[C@@H](O)[C@H](O)[C@H]3O)n[nH]c2C(C)C)cc1 | 6.42 |  |
| OC[C@H]1O[C@@H](Oc2n[nH]c(C(F)(F)F)c2Cc2ccc(OCc3ccccc3)cc2)[C@H](O)[C@@H](O)[C@@H]1O | 8.15 |  |
| CCc1ccccc1Cc1c(O[C@@H]2O[C@H](CO)[C@@H](O)[C@H](O)[C@H]2O)n[nH]c1C(C)C | 4.85 |  |
| CCOC(=O)OC[C@H]1O[C@@H](Oc2ccccc2Cc2ccc(OC)cc2)[C@H](O)[C@@H](O)[C@@H]1O [SERGLIFLOZIN ETABONATE] |  | Activity (Rattus norvegicus [7]): 53.3 mg |
| Cc1cccc(Cc2c(O[C@@H]3O[C@H](CO)[C@@H](O)[C@H](O)[C@H]3O)n[nH]c2C(C)C)c1 | 5.22 |  |
| CCc1ccc(Cc2c(C(C)C)n[nH]c2O[C@@H]2O[C@H](CO)[C@@H](O)[C@H](O)[C@H]2O)cc1 | 7.17 |  |
| Cc1ccccc1Cc1c(C(C)C)n[nH]c1O[C@@H]1O[C@H](CO)[C@@H](O)[C@H](O)[C@H]1O | 4.73 |  |

| Structure (SMILES) | pIC50 [1] | other results |
| --- | --- | --- |
| COc1ccccc1Cc1c(O[C@@H]2O[C@H](CO)[C@@H](O)[C@H](O)[C@H]2O)n[nH]c1C(C)C | 3.69 |  |
| O=C(CCc1ccc(O)cc1)c1c(O)cc(O)cc1O[C@@H]1O[C@H](CO)[C@@H](O)[C@H](O)[C@H]1O [PHLORIZIN] |  | pIC50 [3]: 7.02; Stability [4]: Unstable; Stability [5]: Unstable; Activity (Rattus norvegicus [8]): inactive |
| Cc1ccc(Cc2c(O[C@@H]3O[C@H](CO)[C@@H](O)[C@H](O)[C@H]3O)n[nH]c2C(C)C)c(C)c1 | 5.22 | pIC50 [2]: 7.17; pIC50 [3]: 5.33; remaining at 0.5 h, 50 µM [4]: 91%; remaining at 1 h, 50 µM [5]: 67%; solubility [6]: 3700 µg/mL (≈ 9.1 mM); Activity (Rattus norvegicus [9]): Dose-dependent effect; Activity (Rattus norvegicus [10]): Non-toxic; Activity (Rattus norvegicus [11]): Non-toxic; Activity (Rattus norvegicus [7]): 0.8 mg |
| CC(C)c1[nH]nc(O[C@@H]2O[C@H](CO)[C@@H](O)[C@H](O)[C@H]2O)c1Cc1ccc(F)cc1 | 5.38 |  |
| CC(C)c1[nH]nc(O[C@@H]2O[C@H](CO)[C@@H](O)[C@H](O)[C@H]2O)c1Cc1ccc(O)cc1 | 6.55 |  |
| Cc1cc(O)ccc1Cc1c(C(C)C)n[nH]c1O[C@@H]1O[C@H](CO)[C@@H](O)[C@H](O)[C@H]1O | 5.16 | pIC50 [2]: 6.74; pIC50 [3]: 5.36 |
| CC(C)(C)c1[nH]nc(O[C@@H]2O[C@H](CO)[C@@H](O)[C@H](O)[C@H]2O)c1Cc1ccccc1OCc1ccccc1 | 4.19 |  |
| Cc1ccc(Cc2c(O[C@@H]3O[C@H](CO)[C@@H](O)[C@H](O)[C@H]3O)n[nH]c2C(C)C)cc1 | 6.64 |  |
| CC(C)c1[nH]nc(O[C@@H]2O[C@H](CO)[C@@H](O)[C@H](O)[C@H]2O)c1Cc1cccc(O)c1 | 4.88 |  |
| Cc1cc(O)ccc1Cc1c(O[C@@H]2O[C@H](CO)[C@@H](O)[C@H](O)[C@H]2O)n[nH]c1C(C)C |  | Activity (Rattus norvegicus [9]): Dose-dependent effect |
| OC[C@H]1O[C@@H](Oc2n[nH]c(C3CC3)c2Cc2ccccc2OCc2ccccc2)[C@H](O)[C@@H](O)[C@@H]1O | 3.81 |  |
| CC(C)c1[nH]nc(O[C@@H]2O[C@H](CO)[C@@H](O)[C@H](O)[C@H]2O)c1Cc1ccccc1OCc1ccccc1 | 4.13 | pIC50 [2]: 6.51; pIC50 [3]: 4.00; remaining at 0.5 h, 50 µM [4]: 71%; remaining at 1 h, 50 µM [5]: 51%; solubility [6]: 240 µg/mL (≈ 0.495 mM); Activity (Rattus norvegicus [7]): 0.4 mg |
| Cc1[nH]nc(O[C@@H]2O[C@H](CO)[C@@H](O)[C@H](O)[C@H]2O)c1Cc1ccccc1OCc1ccccc1 | 5.30 |  |
| CC(C)c1n[nH]c(O[C@@H]2O[C@H](CO)[C@@H](O)[C@H](O)[C@H]2O)c1Cc1ccccc1F | 5.86 |  |
| OC[C@H]1O[C@@H](Oc2[nH]nc(C(F)(F)F)c2Cc2ccc(O)cc2)[C@H](O)[C@@H](O)[C@@H]1O | 6.81 |  |
| CC(C)c1[nH]nc(O[C@@H]2O[C@H](CO)[C@@H](O)[C@H](O)[C@H]2O)c1Cc1ccccc1O | 4.12 |  |
